Laboratory results reported in ChEMBL document CHEMBL3351575, “Halogenated diarylacetylenes repress c-myc expression in cancer cells” (Bioorg Med Chem Lett, 2014).
The source made the active and inactive calls. The rule behind the calls is not given here.

Experiments:
Assay type in all cases: functional, cell-based
[1] = Antiproliferative activity against human LS 174T cells after 4 days by Vi-Cell cell viability analyzer; conditions: LS174T, 96 h
LS174T [2] = assay: Inhibition of c-myc expression in human LS 174T cells at 1 uM after 36 hrs by Western blotting analysis
In short: (§1)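 LS174T colon cancer cells exposed to each diarylacetylene at 1 μM for 36 h, alongside a DMSO vehicle control and a reference compound; cell lysates then probed by western blot, with β-tubulin as the loading control.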

LS174T [3] = assay: Induction of p21([…]/Cip1) expression in human LS 174T cells at 1 uM after 36 hrs by Western blotting analysis; in short: as §1

Structure (SMILES) | IC50 [1] | inhibition (LS174T [2]) | Activity (LS174T [3])
CN(C)c1ccc(C#Cc2c(Cl)cccc2Cl)cc1 | 0.052 µM | Active | Active
CN(C)c1ccc(C#Cc2c(F)cccc2F)cc1 | 0.023 µM | Active | Active
Nc1ccc(C#Cc2c(F)cccc2F)cc1 | 0.055 µM | – | –
CN(C)c1ccc(C#Cc2cc(F)cc(F)c2)cc1 | > 3 µM | – | –
CN(C)c1ccc(C#Cc2ccccc2Cl)cc1 | 0.031 µM | Active | Active
CN(C)c1ccc(C#Cc2ccccc2)cc1 | > 3 µM | Active | Active
CN(C)c1ccc(C#Cc2ccc(F)c(F)c2)cc1 | > 3 µM | Active | Active
CN(C)c1ccc(C#Cc2c(F)cccc2Cl)cc1 | 0.019 µM | Active | Active
CN(C)c1ccc(C#Cc2cc(F)ccc2F)cc1 | 0.055 µM | – | –
CN(C)c1ccc(C#Cc2ccccc2F)cc1 | 0.039 µM | Active | Active
CN(C)c1ccc(C#Cc2cccc(F)c2)cc1 | > 3 µM | Active | Active
CN(C)c1ccc(/C=C/c2c(F)cccc2F)cc1 | 0.059 µM | Active | Active
CN(C)c1ccc(C#Cc2ccc(F)cc2)cc1 | > 3 µM | Active | Active
CNc1ccc(C#Cc2c(F)cccc2F)cc1 | 0.023 µM | Active | Active
CN(C)c1ccc(C#Cc2cccc(F)c2F)cc1 | 0.119 µM | – | –
CN(C)c1ccc(C#Cc2ccc(F)cc2F)cc1 | 0.056 µM | – | –
